Measured values: ChEMBL document CHEMBL3352109, “Synthesis and antifungal activity of substituted salicylaldehyde hydrazones, hydrazides and sulfohydrazides” (Bioorg Med Chem, 2014)
Values after ≈ are worked out from the molar mass of the structure shown. Active and inactive are the calls of the source. The calls are words filed in the database; no cut-off is given here.

Legend:
Candida albicans = assay: Antifungal activity against Candida albicans ATCC 10231 by NCCLS method; format: functional
Summary of the method: (§1)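 Broth dilution per NCCLS yeast reference method, in HEPES-buffered RPMI with 1% DMSO. MIC80 is the lowest concentration giving more than 80% growth inhibition versus positive (no-drug) controls. Read by visual scoring, not absorbance. Highest level tested 125 µg/mL.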

Nakaseomyces glabratus = assay: Antifungal activity against Candida glabrata ATCC 48435 by NCCLS method; format: functional; summary of the method: as §1

Structure (SMILES)	MIC80 (Candida albicans)	MIC80 (Nakaseomyces glabratus)
N/N=C/c1cc(Cl)cc(Cl)c1O	16 µg/mL (≈ 78 µM)	62 µg/mL (≈ 302 µM)
O=[N+]([O-])c1ccc(N/N=C/c2cc(Br)ccc2O)cc1	inactive	inactive
CC(C)(C)c1cccc(/C=N/Nc2ccccc2)c1O	inactive	inactive
O=C(N/N=C/c1ccc(/C=N/NC(=O)c2ccc([N+](=O)[O-])cc2)cc1)c1ccc([N+](=O)[O-])cc1	inactive	inactive
CC(C)(C)c1cccc(/C=N/Nc2ccc([N+](=O)[O-])cc2)c1O	inactive	inactive
O=[N+]([O-])c1ccc(N/N=C/c2cc(Br)cc(Br)c2O)cc1	inactive	62 µg/mL (≈ 149 µM)
Cc1ccc(O)c(/C=N/NC(=O)c2ccc(O)cc2)c1	inactive	1 µg/mL (≈ 3.7 µM)
Cc1ccc(C)c(N/N=C/c2ccccc2O)c1	inactive	inactive
O=[N+]([O-])c1ccc(N/N=C/c2cc(Cl)cc(Cl)c2O)cc1	inactive	62 µg/mL (≈ 190 µM)
N/N=C/c1cc([N+](=O)[O-])ccc1O	inactive	31 µg/mL (≈ 171 µM)
O=C(N/N=C/c1ccccc1O)c1ccc(O)cc1	inactive	4 µg/mL (≈ 15.6 µM)
O=C(N/N=C/c1ccc(/C=N/NC(=O)c2ccccc2)cc1)c1ccccc1	inactive	inactive
N/N=C/c1cc(Br)cc(Br)c1O	16 µg/mL (≈ 54.4 µM)	8 µg/mL (≈ 27.2 µM)
O=[N+]([O-])c1ccc(N/N=C/c2ccc(O)cc2O)c([N+](=O)[O-])c1	inactive	inactive
O=C(N/N=C/c1cc([N+](=O)[O-])ccc1O)c1ccc([N+](=O)[O-])cc1	inactive	16 µg/mL (≈ 48.4 µM)
Oc1ccccc1/C=N/N=C/c1ccccc1O	inactive	inactive

Structure (SMILES)	MIC80 (Candida albicans)	MIC80 (Nakaseomyces glabratus)
O=C(N/N=C/c1cc([N+](=O)[O-])cc([N+](=O)[O-])c1O)c1ccccc1	inactive	inactive
O=[N+]([O-])c1ccc(N/N=C/c2ccccc2O)c([N+](=O)[O-])c1	inactive	inactive
C(=N\Nc1ccccc1)/c1ccc(/C=N/Nc2ccccc2)cc1	inactive	125 µg/mL (≈ 398 µM)
Cc1ccc(O)c(/C=N/NC(=O)c2ccccc2O)c1	16 µg/mL (≈ 59.2 µM)	inactive
O=[N+]([O-])c1ccc(N/N=C/c2cc(Cl)ccc2O)cc1	inactive	62 µg/mL (≈ 213 µM)
Oc1c(Br)cc(Br)cc1/C=N/Nc1ccccc1	inactive	62 µg/mL (≈ 168 µM)
CC(C)(C)c1cccc(/C=N/NC(=O)c2ccccc2)c1O	inactive	inactive
O=[N+]([O-])c1ccc(N/N=C/c2ccc(O)cc2O)cc1	inactive	1 µg/mL (≈ 3.66 µM)
O=Cc1ccc(/C=N/Nc2ccc([N+](=O)[O-])cc2[N+](=O)[O-])cc1	inactive	inactive
COc1ccc(O)c(/C=N/NC(=O)c2ccc(O)cc2)c1	inactive	4 µg/mL (≈ 14 µM)
O=C(N/N=C/c1cc(Cl)ccc1O)c1ccccc1O	8 µg/mL (≈ 27.5 µM)	inactive
O=C(N/N=C/c1cc(Cl)ccc1O)c1ccc(O)cc1	inactive	62 µg/mL (≈ 213 µM)
Cc1ccc(O)c(/C=N/Nc2ccc([N+](=O)[O-])cc2)c1	inactive	inactive
O=C(N/N=C/c1ccc(O)cc1O)c1ccc([N+](=O)[O-])cc1	inactive	0.5 µg/mL (≈ 1.66 µM)
O=[N+]([O-])c1ccc(N/N=C/c2cccc(Br)c2O)cc1	inactive	inactive

The remaining lines, values ahead:

MIC80 (Candida albicans)	MIC80 (Nakaseomyces glabratus)	Structure (SMILES)
4 µg/mL (≈ 12.5 µM)	2 µg/mL (≈ 6.27 µM)	O=C(N/N=C/c1cccc(Br)c1O)c1ccccc1
31 µg/mL (≈ 90.8 µM)	125 µg/mL (≈ 366 µM)	CC(C)(C)c1cccc(/C=N/NC(=O)c2ccc([N+](=O)[O-])cc2)c1O
16 µg/mL (≈ 50 µM)	62 µg/mL (≈ 194 µM)	O=C(N/N=C/c1cc(Cl)ccc1O)c1ccc([N+](=O)[O-])cc1
1 µg/mL (≈ 2.26 µM)	125 µg/mL (≈ 282 µM)	O=C(N/N=C/c1cc(Br)cc(Br)c1O)c1ccc([N+](=O)[O-])cc1
16 µg/mL (≈ 62.4 µM)	8 µg/mL (≈ 31.2 µM)	O=C(N/N=C/c1ccccc1O)c1ccccc1O
125 µg/mL (≈ 445 µM)	125 µg/mL (≈ 445 µM)	Oc1c(Cl)cc(Cl)cc1/C=N/Nc1ccccc1
31 µg/mL (≈ 128 µM)	31 µg/mL (≈ 128 µM)	COc1ccc(O)c(/C=N/Nc2ccccc2)c1
62 µg/mL (≈ 274 µM)	8 µg/mL (≈ 35.4 µM)	Cc1ccc(O)c(/C=N/Nc2ccccc2)c1
125 µg/mL (≈ 396 µM)	2 µg/mL (≈ 6.34 µM)	COc1ccc(O)c(/C=N/NC(=O)c2ccc([N+](=O)[O-])cc2)c1
16 µg/mL (≈ 55.9 µM)	16 µg/mL (≈ 55.9 µM)	COc1ccc(O)c(/C=N/NC(=O)c2ccccc2O)c1
1 µg/mL (≈ 2.75 µM)	2 µg/mL (≈ 5.49 µM)	O=C(N/N=C/c1cc(Br)ccc1O)c1ccc([N+](=O)[O-])cc1
16 µg/mL (≈ 56.1 µM)	16 µg/mL (≈ 56.1 µM)	O=C(N/N=C/c1cc([N+](=O)[O-])ccc1O)c1ccccc1
16 µg/mL (≈ 75.4 µM)	16 µg/mL (≈ 75.4 µM)	Oc1ccccc1/C=N/Nc1ccccc1
4 µg/mL (≈ 14.8 µM)	0.5 µg/mL (≈ 1.85 µM)	COc1ccc(O)c(/C=N/NC(=O)c2ccccc2)c1
62 µg/mL (≈ 363 µM)	31 µg/mL (≈ 182 µM)	N/N=C/c1cc(Cl)ccc1O
2 µg/mL (≈ 6.27 µM)	2 µg/mL (≈ 6.27 µM)	O=C(N/N=C/c1cc(Br)ccc1O)c1ccccc1
125 µg/mL (≈ 373 µM)	62 µg/mL (≈ 185 µM)	O=C(N/N=C/c1cc(Br)ccc1O)c1ccc(O)cc1
2 µg/mL (≈ 8.32 µM)	1 µg/mL (≈ 4.16 µM)	O=C(N/N=C/c1ccccc1O)c1ccccc1 [SALICYLALDEHYDE BENZOYL HYDRAZONE]

MIC80 (Candida albicans)	MIC80 (Nakaseomyces glabratus)	Structure (SMILES)
31 µg/mL (≈ 126 µM)	31 µg/mL (≈ 126 µM)	Oc1ccc(Cl)cc1/C=N/Nc1ccccc1
31 µg/mL (≈ 136 µM)	2 µg/mL (≈ 8.76 µM)	Oc1ccc(/C=N/Nc2ccccc2)c(O)c1
4 µg/mL (≈ 13.5 µM)	125 µg/mL (≈ 422 µM)	CC(C)(C)c1ccc(C(=O)N/N=C/c2ccccc2O)cc1
125 µg/mL (≈ 414 µM)	62 µg/mL (≈ 205 µM)	O=[N+]([O-])c1ccc(N/N=C/c2cc([N+](=O)[O-])ccc2O)cc1
31 µg/mL (≈ 87.5 µM)	125 µg/mL (≈ 353 µM)	O=C(N/N=C/c1cc(Cl)cc(Cl)c1O)c1ccc([N+](=O)[O-])cc1
8 µg/mL (≈ 23.9 µM)	62 µg/mL (≈ 185 µM)	O=C(N/N=C/c1cc(Br)ccc1O)c1ccccc1O
125 µg/mL (≈ 486 µM)	4 µg/mL (≈ 15.5 µM)	O=[N+]([O-])c1ccc(N/N=C/c2ccccc2O)cc1
31 µg/mL (≈ 121 µM)	1 µg/mL (≈ 3.9 µM)	O=C(N/N=C/c1ccc(O)cc1O)c1ccccc1
8 µg/mL (≈ 25.9 µM)	16 µg/mL (≈ 51.8 µM)	O=C(N/N=C/c1cc(Cl)cc(Cl)c1O)c1ccccc1
31 µg/mL (≈ 121 µM)	16 µg/mL (≈ 62.2 µM)	O=[N+]([O-])c1ccc(O)c(/C=N/Nc2ccccc2)c1
31 µg/mL (≈ 85.1 µM)	31 µg/mL (≈ 85.1 µM)	O=C(N/N=C/c1cccc(Br)c1O)c1ccc([N+](=O)[O-])cc1
8 µg/mL (≈ 27.5 µM)	16 µg/mL (≈ 55 µM)	Oc1c(Br)cccc1/C=N/Nc1ccccc1
62 µg/mL (≈ 407 µM)	31 µg/mL (≈ 204 µM)	N/N=C/c1ccc(O)cc1O
8 µg/mL (≈ 20.1 µM)	31 µg/mL (≈ 77.9 µM)	O=C(N/N=C/c1cc(Br)cc(Br)c1O)c1ccccc1
125 µg/mL (≈ 650 µM)	62 µg/mL (≈ 322 µM)	CC(C)(C)c1cccc(/C=N/N)c1O
31 µg/mL (≈ 106 µM)	31 µg/mL (≈ 106 µM)	Oc1ccc(Br)cc1/C=N/Nc1ccccc1
31 µg/mL (≈ 144 µM)	62 µg/mL (≈ 288 µM)	N/N=C/c1cc(Br)ccc1O
